These results are taken from ChEMBL document CHEMBL4825756, “New Design Rules for Developing Potent Cell-Active Inhibitors of the Nucleosome Remodeling Factor (NURF) via BPTF Bromodomain Inhibition” (J Med Chem, 2021).

Calls of active or inactive are those of the source. The calls are words filed in the database; no cut-off is given here.

The target in test [1] is Chromatin remodeling regulator CECR2 (Homo sapiens) (UniProt Q9BXF3). As to the kind of experiment: Binding affinity to 5FW-labeled CECR2 (unknown origin) expressed in Escherichia coli BL21 (DE3) cells at 7.4 to 200 uM by PrOF NMR analysis. As to conditions: dose 7.4-200 µM. A digest of the protocol: (§1)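 Protein-observed 19F NMR with 5-fluorotryptophan-labelled protein. Each ligand is titrated and the change in chemical shift relative to a control sample is plotted against ligand concentration to give a binding isotherm. Kd is taken from a fit to the quadratic binding equation, which uses total ligand and total protein concentrations.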

The target is the same in test [2]. In words: Inhibition of CECR2 (unknown origin) at 140 nM by BROMOscan method relative to control.
The target of test [3] is T1, Bromodomain-containing protein 4 (Homo sapiens, UniProt O60885). In words: Binding affinity to BRD4 BD1 (unknown origin) by BROMOscan method.
For test [4], the target named is T2, Histone acetyltransferase KAT2B (Homo sapiens, UniProt Q92831). As to the kind of experiment: Binding affinity to 5FW-labeled PCAF (unknown origin) expressed in Escherichia coli BL21 (DE3) cells at 7.4 to 200 uM by PrOF NMR analysis. As to conditions: dose 7.4-200 µM. A digest of the protocol:
as §1
Target sequence in this assay (Q92831 whole entry, looked up): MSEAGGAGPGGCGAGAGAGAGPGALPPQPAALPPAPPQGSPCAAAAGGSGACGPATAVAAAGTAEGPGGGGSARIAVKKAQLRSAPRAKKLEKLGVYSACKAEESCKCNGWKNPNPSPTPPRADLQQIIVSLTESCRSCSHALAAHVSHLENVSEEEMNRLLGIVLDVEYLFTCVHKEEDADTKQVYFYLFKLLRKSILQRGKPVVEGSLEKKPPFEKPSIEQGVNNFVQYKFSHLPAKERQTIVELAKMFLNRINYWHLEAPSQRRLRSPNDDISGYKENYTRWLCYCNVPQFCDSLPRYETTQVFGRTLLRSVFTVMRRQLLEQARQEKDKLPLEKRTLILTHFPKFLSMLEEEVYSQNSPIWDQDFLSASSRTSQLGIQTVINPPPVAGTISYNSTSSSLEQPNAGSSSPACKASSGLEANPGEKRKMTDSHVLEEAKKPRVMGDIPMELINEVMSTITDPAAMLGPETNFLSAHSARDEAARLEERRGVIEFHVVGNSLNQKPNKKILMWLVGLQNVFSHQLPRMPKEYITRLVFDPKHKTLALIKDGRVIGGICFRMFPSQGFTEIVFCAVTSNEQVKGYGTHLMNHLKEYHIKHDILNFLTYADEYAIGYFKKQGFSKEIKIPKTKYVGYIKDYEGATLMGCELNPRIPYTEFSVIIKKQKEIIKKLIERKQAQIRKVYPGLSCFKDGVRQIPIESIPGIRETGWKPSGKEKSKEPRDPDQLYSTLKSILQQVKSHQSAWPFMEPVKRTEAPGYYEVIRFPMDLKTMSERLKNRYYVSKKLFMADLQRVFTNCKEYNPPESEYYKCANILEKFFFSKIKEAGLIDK

Test [5] has as its target T1, Bromodomain-containing protein 4. In words: Inhibition of HIS9-tagged BRD4 (unknown origin) expressed in Escherichia coli BL21 (DE3) cells incubated for 30 mins by AlphaScreen assay.
Test [6] concerns 4T1. In words: Growth inhibition of mouse 4T1 cells assessed as reduction cell viability 2.5 to 8 uM in presence of doxorubicin incubated for 4 days by MTS assay relative to control. As to conditions: dose 2.5-8 µM, time 4.0 day. The class given is functional, cell-based. A digest of the protocol:
(§2)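 Mouse 4T1 breast cancer cells in DMEM with 10% FBS, 2 mM glutamine and penicillin-streptomycin, 4000 cells/well, adhered overnight. Three inhibitor doses, chosen from toxicity curves, given for 4 days alone or with 50 nM doxorubicin, also in shRNA BPTF-knockdown cells. MTS absorbance read at 490 nm; fraction survival scaled to untreated cells (1.0) and blank (0.0); N=3, mean ± SEM.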
(Tetrazolium dyes change colour on reduction, which living cells bring about.)

In test [7] the target is Histone acetyltransferase KAT2A (Homo sapiens) (UniProt Q92830). In words: Inhibition of GCN5L2 (unknown origin) at 140 nM by BROMOscan method relative to control.
Test [8] addresses T2, Histone acetyltransferase KAT2B. In words: Binding affinity to PCAF (unknown origin) by BROMOscan method.
Target sequence in this assay (Q92831 whole entry): as the sequence (Q92831 whole entry, looked up) above
The target in test [9] is T3, Bromodomain-containing protein 9 (Homo sapiens, UniProt Q9H8M2).
T3 sequence (Q9H8M2 whole entry): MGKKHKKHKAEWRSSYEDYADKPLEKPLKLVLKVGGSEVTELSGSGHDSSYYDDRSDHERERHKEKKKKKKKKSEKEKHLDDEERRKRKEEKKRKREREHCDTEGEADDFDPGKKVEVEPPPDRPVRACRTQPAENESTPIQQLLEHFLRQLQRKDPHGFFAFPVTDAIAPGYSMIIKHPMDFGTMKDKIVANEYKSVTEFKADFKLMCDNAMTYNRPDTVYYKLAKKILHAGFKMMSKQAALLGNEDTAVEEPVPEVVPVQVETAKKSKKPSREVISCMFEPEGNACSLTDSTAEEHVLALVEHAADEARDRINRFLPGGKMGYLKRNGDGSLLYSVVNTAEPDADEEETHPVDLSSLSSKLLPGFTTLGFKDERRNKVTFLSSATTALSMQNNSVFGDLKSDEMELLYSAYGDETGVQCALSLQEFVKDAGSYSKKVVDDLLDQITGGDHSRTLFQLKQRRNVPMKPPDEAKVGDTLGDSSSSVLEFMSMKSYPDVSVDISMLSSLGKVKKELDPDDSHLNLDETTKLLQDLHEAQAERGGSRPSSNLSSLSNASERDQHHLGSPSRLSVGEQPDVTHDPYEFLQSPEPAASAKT
As to the kind of experiment: Binding affinity to BRD9 (unknown origin) by BROMOscan method.

In test [10] the test system is 4T1. As to the kind of experiment: Growth inhibition of mouse 4T1 cells BPTF knock down assessed as reduction cell viability 15 uM in presence of doxorubicin incubated for 4 days by MTS assay relative to control. The class given is functional, cell-based. As to conditions: time 4.0 day. Summed up: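 4T1 cells with shRNA BPTF knockdown, grown in DMEM with 10% FBS, 2 mM glutamine and pen-strep, were seeded at 4000/well and allowed to adhere overnight. They were treated 4 days in complete medium with one of three inhibitor doses chosen from toxicity curves, combined with 50 nM doxorubicin. MTS absorbance was read at 490 nm. Fraction survival was set against untreated cells (1.0) and blank (0.0).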

In test [11] the test system is EpH4. As to the kind of experiment: Upregulation of sfn mRNA in mouse EpH4 cells at 5 uM after 24 hrs by qRT-PCR analysis. The class given is functional, cell-based. A digest of the protocol:
(§3)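 Murine Eph4 mammary epithelial cells were treated at 5 μM for 24 h and harvested in trizol. Transcripts were quantified by SYBR Green qPCR. Group differences were tested by one-way ANOVA at p<0.05.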
(Real-time PCR tracks product formation cycle by cycle.)

Test [12] relates to EpH4. As to the kind of experiment: Upregulation of sprr1a mRNA in mouse EpH4 cells at 5 uM after 24 hrs by qRT-PCR analysis. The format is functional, cell-based. Summed up:
as §3

The test system of test [13] is EpH4. As to the kind of experiment: Upregulation of Myc mRNA in mouse EpH4 cells at 5 uM after 24 hrs by qRT-PCR analysis. The format is functional, cell-based. A digest of the protocol: as §3
For test [14], the target named is Nucleosome-remodeling factor subunit BPTF (Homo sapiens, UniProt Q12830). As to the kind of experiment: Binding affinity to 5FW-labeled BPTF (unknown origin) expressed in Escherichia coli BL21 (DE3) cells by PrOF NMR analysis.
For test [15], the system named is 4T1. As to the kind of experiment: Growth inhibition of mouse 4T1 cells assessed as reduction cell viability 5 to 15 uM in presence of doxorubicin incubated for 4 days by MTS assay relative to control. As to conditions: dose 5-15 µM, time 4.0 day. The format is functional, cell-based. Summed up:
as §2

Sequence of Chromatin remodeling regulator CECR2 (Homo sapiens) (Q9BXF3 whole entry, looked up): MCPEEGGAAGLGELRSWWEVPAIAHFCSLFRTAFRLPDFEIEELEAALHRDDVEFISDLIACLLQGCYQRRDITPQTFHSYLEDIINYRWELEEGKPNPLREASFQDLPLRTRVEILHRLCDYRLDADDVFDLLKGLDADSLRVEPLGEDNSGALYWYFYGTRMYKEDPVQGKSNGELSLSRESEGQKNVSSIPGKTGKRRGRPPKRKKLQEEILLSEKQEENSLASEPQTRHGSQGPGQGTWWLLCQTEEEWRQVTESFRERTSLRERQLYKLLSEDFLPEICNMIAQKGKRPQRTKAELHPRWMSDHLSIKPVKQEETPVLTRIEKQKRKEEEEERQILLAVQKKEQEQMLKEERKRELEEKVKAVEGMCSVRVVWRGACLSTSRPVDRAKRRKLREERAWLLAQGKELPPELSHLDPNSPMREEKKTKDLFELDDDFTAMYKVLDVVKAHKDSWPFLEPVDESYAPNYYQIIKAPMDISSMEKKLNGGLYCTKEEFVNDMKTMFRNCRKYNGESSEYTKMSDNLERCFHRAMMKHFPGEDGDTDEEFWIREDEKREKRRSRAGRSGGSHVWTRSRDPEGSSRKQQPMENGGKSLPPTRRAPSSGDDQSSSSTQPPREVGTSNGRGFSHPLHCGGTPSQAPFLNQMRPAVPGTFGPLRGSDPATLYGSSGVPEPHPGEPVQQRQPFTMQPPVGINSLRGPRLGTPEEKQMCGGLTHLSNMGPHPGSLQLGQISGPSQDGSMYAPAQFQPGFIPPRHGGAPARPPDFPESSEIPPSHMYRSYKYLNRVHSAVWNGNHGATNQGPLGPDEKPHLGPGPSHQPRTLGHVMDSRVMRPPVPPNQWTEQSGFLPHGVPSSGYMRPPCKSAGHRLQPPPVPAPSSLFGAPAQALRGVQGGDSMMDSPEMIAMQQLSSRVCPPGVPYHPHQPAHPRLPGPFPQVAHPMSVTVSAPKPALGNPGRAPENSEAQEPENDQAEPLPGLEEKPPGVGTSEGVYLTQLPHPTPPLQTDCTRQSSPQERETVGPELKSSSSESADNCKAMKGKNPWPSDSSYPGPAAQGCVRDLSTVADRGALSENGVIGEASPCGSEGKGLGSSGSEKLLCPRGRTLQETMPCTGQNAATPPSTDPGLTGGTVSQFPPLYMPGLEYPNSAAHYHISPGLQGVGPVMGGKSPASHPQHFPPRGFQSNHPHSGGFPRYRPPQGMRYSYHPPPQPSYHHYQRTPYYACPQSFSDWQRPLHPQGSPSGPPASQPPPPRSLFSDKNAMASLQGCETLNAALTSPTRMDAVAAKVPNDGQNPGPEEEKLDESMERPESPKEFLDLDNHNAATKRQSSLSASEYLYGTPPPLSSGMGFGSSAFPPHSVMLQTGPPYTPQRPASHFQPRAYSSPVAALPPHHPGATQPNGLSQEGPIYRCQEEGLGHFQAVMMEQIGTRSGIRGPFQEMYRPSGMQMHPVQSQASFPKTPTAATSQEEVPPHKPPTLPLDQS
Sequence of Histone acetyltransferase KAT2A (Homo sapiens) (Q92830 2-837 limits assumed): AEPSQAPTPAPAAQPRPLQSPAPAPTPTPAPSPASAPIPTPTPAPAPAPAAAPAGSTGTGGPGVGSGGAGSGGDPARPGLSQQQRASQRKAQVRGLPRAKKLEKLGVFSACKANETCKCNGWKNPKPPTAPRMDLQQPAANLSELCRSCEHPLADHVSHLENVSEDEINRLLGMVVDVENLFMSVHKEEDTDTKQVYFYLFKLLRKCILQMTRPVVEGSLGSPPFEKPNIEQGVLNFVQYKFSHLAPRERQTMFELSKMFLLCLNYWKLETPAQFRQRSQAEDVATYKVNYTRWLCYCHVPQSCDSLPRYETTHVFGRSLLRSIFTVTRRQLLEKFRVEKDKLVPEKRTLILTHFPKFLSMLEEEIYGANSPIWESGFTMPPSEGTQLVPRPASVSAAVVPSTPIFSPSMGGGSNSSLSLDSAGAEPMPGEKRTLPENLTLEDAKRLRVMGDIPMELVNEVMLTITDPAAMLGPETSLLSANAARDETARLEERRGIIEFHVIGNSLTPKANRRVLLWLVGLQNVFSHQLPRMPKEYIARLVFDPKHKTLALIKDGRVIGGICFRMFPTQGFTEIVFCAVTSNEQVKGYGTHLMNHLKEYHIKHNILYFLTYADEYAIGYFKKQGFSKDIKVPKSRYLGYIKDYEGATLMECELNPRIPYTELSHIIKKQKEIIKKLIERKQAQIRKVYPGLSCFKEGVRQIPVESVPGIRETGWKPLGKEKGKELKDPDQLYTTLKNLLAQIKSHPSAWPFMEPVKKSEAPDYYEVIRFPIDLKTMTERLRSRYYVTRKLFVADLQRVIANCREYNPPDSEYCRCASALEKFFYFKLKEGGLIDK

As for `Cn1ncc(Nc2ccc(CCN)cc2)c(Cl)c1=O`, the outcome in [1] and in [4] was Active. The inhibition result in [2] and in [7] was “Active” each time. Also, the affinity in test [3], expressed as Kd, was 2200 nM. For the same compound, the IC50 – broadly, the concentration that inhibits the measured activity by half – in test [5] (read-out: IC50) worked out at 31 µM. Moreover, the “growth inhibition (GI)” value in test [6] is “Active”.
Consider `CC(C)n1ncc(Nc2ccc(CN)cc2)c(Cl)c1=O`, for which the concentration for half-maximal inhibition (IC50) result in test [5] is “Not Active”.
As to `Cn1ncc(Nc2ccc(CCN)cc2)c(Br)c1=O`, the results for the Kd in [8] and in test [9] were 14 nM and 0.24 nM, respectively.
Consider `COC(=O)c1cccc(NC(=O)N[C@H]2CCN(c3ccnc(Nc4ccc(F)cc4)n3)C2)c1`, for which the “growth inhibition (GI)” value in test [10] is “Active”. The outcome in [11], in [12] and in test [13] was inactive.
Regarding `CN(C)CCCOc1ccc(-c2cc(NCCCn3cccn3)nc(S(C)(=O)=O)n2)cc1`, binding in test [14] was put at a Kd of 120 µM.
In the case of `CN(C)CCCc1ccc(Nc2cnn(C)c(=O)c2Cl)cc1`, the Kd – broadly, the equilibrium constant for the complex coming apart – in test [8] is 370 nM; in [9], 230 nM.
For the compound `CN(C)CCc1ccc(Nc2cnn(C)c(=O)c2Cl)cc1`, in test [15], the “growth inhibition (GI)” value was “Active”. For the same compound, the outcome in test [11] was Active. Moreover, the result in test [12] and in [13] was inactive.
